What was measured:
Format in all cases: functional
[1] = tested on: RXF 393; assay: Anticancer activity against human RXF393 cells assessed as cell growth at 10^-5 M after 48 hrs by SRB assay; details: RXF 393, 48 h, read-out: Activity
[2] = tested on: OVCAR-3; assay: Anticancer activity against human OVCAR3 cells assessed as cell growth at 10^-5 M after 48 hrs by SRB assay; details: OVCAR-3, 48 h, read-out: Activity
[3] = tested on: Malme-3M; assay: Anticancer activity against human MALME-3M cells assessed as cell growth at 10^-5 M after 48 hrs by SRB assay; details: read-out: Activity
Procedure, shortened: (§1)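 NCI-60 single-dose screen at one concentration. Cells grown in RPMI 1640 with 5% FBS and 2 mM L-glutamine, plated at 5000–40,000 cells/well, and pre-incubated 24 h at 37 °C in 5% CO2 before DMSO-dissolved drug was added. Cells fixed with TCA, SRB-stained, absorbance read at 515 nm. Percent growth calculated against time-zero and untreated control plates.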

[4] = tested on: MCF7; assay: Anticancer activity against human MCF7 cells assessed as cell growth at 10^-5 M after 48 hrs by SRB assay; details: MCF7, 48 h, read-out: Activity; procedure, shortened: as §1
[5] = tested on: MDA-MB-231; assay: Anticancer activity against human MDA-MB-231 cells assessed as cell growth at 10^-5 M after 48 hrs by SRB assay; details: MDA-MB-231, 48 h, read-out: Activity; procedure, shortened: as §1
[6] = tested on: U-251; assay: Anticancer activity against human U251 cells assessed as cell growth at 10^-5 M after 48 hrs by SRB assay; details: U-251, 48 h, read-out: Activity
Procedure, shortened: (§2)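 NCI-60 single-dose screen: cells in RPMI 1640 with 5% FBS and 2 mM L-glutamine, plated at 5000–40,000 cells/well by doubling time, and preincubated 24 h at 37 °C. Compound given at one concentration from DMSO stock. Cells TCA-fixed and SRB-stained, absorbance at 515 nm. Percent growth relative to time-zero and untreated controls; inhibition % = 100 − growth %.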

[7] = tested on: SF-539; assay: Anticancer activity against human SF539 cells assessed as cell growth at 10^-5 M after 48 hrs by SRB assay; details: SF-539, 48 h, read-out: Activity
[8] = tested on: HT-29; assay: Anticancer activity against human HT-29 cells assessed as cell growth at 10^-5 M after 48 hrs by SRB assay; details: HT-29, 48 h, read-out: Activity; procedure, shortened: as §1
[9] = tested on: OVCAR-5; assay: Anticancer activity against human OVCAR5 cells assessed as cell growth at 10^-5 M after 48 hrs by SRB assay; details: OVCAR-5, 48 h, read-out: Activity
[10] = tested on: SN12C; assay: Anticancer activity against human SN12C cells assessed as cell growth at 10^-5 M after 48 hrs by SRB assay; details: read-out: Activity
[11] = tested on: NCI/ADR-RES; assay: Anticancer activity against human NCI/ADR-RES cells assessed as cell growth at 10^-5 M after 48 hrs by SRB assay; details: read-out: Activity
[12] = tested on: RPMI-8226; assay: Anticancer activity against human RPMI8226 cells assessed as cell growth at 10^-5 M after 48 hrs by SRB assay; details: RPMI-8226, 48 h, read-out: Activity
[13] = tested on: KM12; assay: Anticancer activity against human KM12 cells assessed as cell growth at 10^-5 M after 48 hrs by SRB assay; details: KM12, 48 h, read-out: Activity; procedure, shortened: as §1
[14] = tested on: A498; assay: Anticancer activity against human A498 cells assessed as cell growth at 10^-5 M after 48 hrs by SRB assay; details: A498, 48 h, read-out: Activity; procedure, shortened: as §1
[15] = tested on: MOLT-4; assay: Anticancer activity against human MOLT4 cells assessed as cell growth at 10^-5 M after 48 hrs by SRB assay; details: MOLT-4, 48 h, read-out: Activity
[16] = tested on: NCI-H460; assay: Anticancer activity against human NCI-H460 cells assessed as cell growth at 10^-5 M after 48 hrs by SRB assay; details: NCI-H460, 48 h, read-out: Activity
[17] = tested on: M14; assay: Anticancer activity against human M14 cells assessed as cell growth at 10^-5 M after 48 hrs by SRB assay; details: M14, 48 h, read-out: Activity; procedure, shortened: as §1
[18] = tested on: NCI-H322M; assay: Anticancer activity against human NCI-H322M cells assessed as cell growth at 10^-5 M after 48 hrs by SRB assay; details: read-out: Activity
[19] = tested on: T47D; assay: Anticancer activity against human T47D cells assessed as cell growth at 10^-5 M after 48 hrs by SRB assay; details: read-out: Activity; procedure, shortened: as §2
[20] = tested on: ACHN; assay: Anticancer activity against human ACHN cells assessed as cell growth at 10^-5 M after 48 hrs by SRB assay; details: read-out: Activity; procedure, shortened: as §1
[21] = tested on: SK-OV-3; assay: Anticancer activity against human SKOV3 cells assessed as cell growth at 10^-5 M after 48 hrs by SRB assay; details: SK-OV-3, 48 h, read-out: Activity
[22] = tested on: DU-145; assay: Anticancer activity against human DU145 cells assessed as cell growth at 10^-5 M after 48 hrs by SRB assay; details: DU-145, 48 h, read-out: Activity; procedure, shortened: as §1
[23] = tested on: SNB-19; assay: Anticancer activity against human SNB19 cells assessed as cell growth at 10^-5 M after 48 hrs by SRB assay; details: SNB-19, 48 h, read-out: Activity
[24] = tested on: UACC-62; assay: Anticancer activity against human UACC62 cells assessed as cell growth at 10^-5 M after 48 hrs by SRB assay; details: UACC-62, 48 h, read-out: Activity; procedure, shortened: as §2
[25] = tested on: OVCAR-8; assay: Anticancer activity against human OVCAR8 cells assessed as cell growth at 10^-5 M after 48 hrs by SRB assay; details: OVCAR-8, 48 h, read-out: Activity
[26] = tested on: NCI-H23; assay: Anticancer activity against human NCI-H23 cells assessed as cell growth at 10^-5 M after 48 hrs by SRB assay; details: NCI-H23, 48 h, read-out: Activity
[27] = tested on: SF-268; assay: Anticancer activity against human SF268 cells assessed as cell growth at 10^-5 M after 48 hrs by SRB assay; details: SF-268, 48 h, read-out: Activity
[28] = tested on: SNB-75; assay: Anticancer activity against human SNB75 cells assessed as cell growth at 10^-5 M after 48 hrs by SRB assay; details: SNB-75, 48 h, read-out: Activity; procedure, shortened: as §2
[29] = tested on: SK-MEL-28; assay: Anticancer activity against human SK-MEL-28 cells assessed as cell growth at 10^-5 M after 48 hrs by SRB assay; details: SK-MEL-28, 48 h, read-out: Activity
[30] = tested on: COLO 205; assay: Anticancer activity against human COLO205 cells assessed as cell growth at 10^-5 M after 48 hrs by SRB assay; details: COLO 205, 48 h, read-out: Activity; procedure, shortened: as §1
[31] = tested on: BT-549; assay: Anticancer activity against human BT549 cells assessed as cell growth at 10^-5 M after 48 hrs by SRB assay; details: BT-549, 48 h, read-out: Activity; procedure, shortened: as §1
[32] = tested on: MDA-MB-468; assay: Anticancer activity against human MDA-MB-468 cells assessed as cell growth at 10^-5 M after 48 hrs by SRB assay; details: MDA-MB-468, 48 h, read-out: Activity

Compound | growth at 10 µM [1] | growth at 10 µM [2] | growth at 10 µM [3] | growth at 10 µM [4] | growth at 10 µM [5] | growth at 10 µM [6] | growth at 10 µM [7] | growth at 10 µM [8] | growth at 10 µM [9] | growth at 10 µM [10] | growth at 10 µM [11] | growth at 10 µM [12] | growth at 10 µM [13] | growth at 10 µM [14] | growth at 10 µM [15] | growth at 10 µM [16] | growth at 10 µM [17] | growth at 10 µM [18] | growth at 10 µM [19] | growth at 10 µM [20] | also measured
COc1cccc(-c2nc3sccn3c2-c2ccnc(NCCNC(=O)c3ccccc3O)n2)c1 | 78.9% | 75% | 57.5% | 88.5% | 89.4% | 103% | 98% | 96.4% | 112% | 86% | 54.6% | 26% | 77.2% | 89.7% | 59.1% | 92.1% | 46.9% | 95.6% | 60.1% | 62% | growth at 10 µM [21]: 90%; growth at 10 µM [22]: 94.5%; growth at 10 µM [23]: 118%; growth at 10 µM [24]: 36.8%; growth at 10 µM [25]: 55.2%; growth at 10 µM [26]: 93.4%; growth at 10 µM [27]: 93.6%; growth at 10 µM [28]: 103%; growth at 10 µM [29]: 77.1%; growth at 10 µM [30]: 107%; growth at 10 µM [31]: 81.6%; growth at 10 µM [32]: 102%
COc1cccc(-c2nc3sccn3c2-c2ccnc(NCCNC(=O)c3cccc(C(F)(F)F)c3)n2)c1 | 60.5% | 76% | 50.8% | 78.8% | 77.6% | 74.5% | 88.3% | 49.8% | 97.8% | 65.2% | 38.4% | 25.8% | 58.6% | 63.5% | 48% | 74.3% | 46.5% | 102% | 46.7% | 49.5% | growth at 10 µM [21]: 81.1%; growth at 10 µM [22]: 67.7%; growth at 10 µM [23]: 102%; growth at 10 µM [24]: 30.1%; growth at 10 µM [25]: 40.5%; growth at 10 µM [26]: 70.7%; growth at 10 µM [27]: 71%; growth at 10 µM [28]: 85.3%; growth at 10 µM [29]: 75.9%; growth at 10 µM [30]: 46.1%; growth at 10 µM [31]: 78.1%; growth at 10 µM [32]: 71.1%
